Results as given in ChEMBL document CHEMBL2321707, “Synthesis, SAR study, and biological evaluation of a series of piperazine ureas as fatty acid amide hydrolase (FAAH) inhibitors” (Bioorg Med Chem, 2013).

assay: Bioavailability in rat; assay type: ADME, organism-based; conditions: in vivo
Outline: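 Rat cassette dosing, 1 mg/kg po.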

Question: With `O=C(Nc1noc2ccccc12)N1CCN(c2nc(-c3ccccc3)ns2)CC1` as the compound, how does the bioavailability read?
Answer: Its bioavailability is 5%.

assay: Drug level in rat brain at 0.1 mg, iv at 1 hr; assay type: ADME, organism-based; conditions: read-out: Drug uptake
Outline: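 Rats given 0.1 mg/kg i.v.; brain homogenized 1 h after dosing and compound concentration measured in tissue.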

Question: With `Cc1noc(NC(=O)N2CCN(c3nc(-c4cccc(F)c4)cs3)CC2)c1C` as the compound, how does the concentration at 1 h read?
Answer: The concentration at 1 h was 101 ng/g.

Question: With `Cc1noc(NC(=O)N2CCN(c3nc(-c4ccccc4)cs3)CC2)c1C` as the compound, how does the concentration at 1 h read?
Answer: Its concentration at 1 h is 23 ng/g.

Question: For `Cc1noc(NC(=O)N2CCN(c3nc(-c4ccc(F)cc4)cs3)CC2)c1C`, which concentration at 1 h is on record?
Answer: Its concentration at 1 h is 132 ng/g.

Question: For `Cc1noc(NC(=O)N2CCN(c3nc(-c4ccc(F)cc4F)cs3)CC2)c1C`, which concentration at 1 h is on record?
Answer: Its concentration at 1 h is 82 ng/g.

Question: Which concentration at 1 h does the source give for `Cc1noc(NC(=O)N2CCN(c3nc(-c4ccccc4)ns3)CC2)c1C` here?
Answer: Its concentration at 1 h is 25 ng/g.

Question: For `Cc1noc(NC(=O)N2CCN(c3nc(-c4ccc(F)cc4)ns3)CC2)c1C`, which concentration at 1 h is on record?
Answer: Its concentration at 1 h is 17 ng/g.

Question: With `Cc1noc(NC(=O)N2CCN(c3nc(-c4ccccc4F)ns3)CC2)c1C` as the compound, how does the concentration at 1 h read?
Answer: The concentration at 1 h was 4.6 ng/g.

Question: With `Cc1noc(NC(=O)N2CCN(c3nc(-c4cccc(F)c4)ns3)CC2)c1C` as the compound, how does the concentration at 1 h read?
Answer: Its concentration at 1 h is 12 ng/g.

Question: Which concentration at 1 h does the source give for `Cc1noc(NC(=O)N2CCN(c3nc(-c4ccccc4F)cs3)CC2)c1C` here?
Answer: Its concentration at 1 h is 103 ng/g.
